Each structure is given as a SMILES string.

Common to all, as to format: functional
Test [1] can be described thus: Antiinflammatory activity assessed as inhibition of heat-induced albumin denaturation at 0.5 uM after 20 mins by spectrophotometric method relative to control. A digest of the protocol: (§1)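 Bovine albumin fraction as a 1% aqueous solution, with test agent at 0.5−10 μM, adjusted to pH 6.3 with 1 N HCl. Incubated 20 min at 37 °C, then heated 20 min at 51 °C. After cooling, turbidity read at 660 nm. % inhibition = [(A0 − A1)/A0] × 100 versus control absorbance. Diclofenac sodium as reference.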

Test [2] can be described thus: Antiinflammatory activity assessed as inhibition of heat-induced albumin denaturation at 1 uM after 20 mins by spectrophotometric method relative to control. An outline of the steps: as §1
Test [3] can be described thus: Antiinflammatory activity assessed as inhibition of heat-induced albumin denaturation at 5 uM after 20 mins by spectrophotometric method relative to control. An outline of the steps:
as §1

A short description of test [4]: Antiinflammatory activity assessed as inhibition of heat-induced albumin denaturation at 10 uM after 20 mins by spectrophotometric method relative to control. A digest of the protocol: as §1
Test [5] in a line: Antiinflammatory activity assessed as inhibition of heat-induced albumin denaturation after 20 mins by spectrophotometric method. An outline of the steps: as §1
Test [6] concerns Rattus norvegicus. Put plainly: Antiinflammatory activity in Wistar rat assessed as inhibition of carrageenan-induced paw edema at 10 mg/kg, po preincubated for 1 hr followed by carrageenan challenge measured at 1 hr by plethysmometer relative to control. A digest of the protocol: (§2)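 Adult male albino Wistar animals, 25−30 g, in groups of five, 25 ± 2 °C, 12 h light/dark. Oral dosing, with PBS vehicle for controls. One hour later, 0.1 mL of 1% carrageenan was injected subplantar into the left hind paw. Paw volume was read by plethysmometer at 1, 2, 3 and 4 h relative to pre-injection. % inhibition = [(D0 − Dt)/D0] × 100 versus control group mean at each time. Mean ± SD, n = 5, Student's test.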

The test system of test [7] is Rattus norvegicus. Put plainly: Antiinflammatory activity in Wistar rat assessed as inhibition of carrageenan-induced paw edema at 10 mg/kg, po preincubated for 1 hr followed by carrageenan challenge measured at 2 hrs by plethysmometer relative to control. An outline of the steps: as §2
In general terms: Carrageenan injected into the paw causes an acute inflammation.

For test [8], the system named is Rattus norvegicus. Put plainly: Antiinflammatory activity in Wistar rat assessed as inhibition of carrageenan-induced paw edema at 10 mg/kg, po preincubated for 1 hr followed by carrageenan challenge measured at 3 hrs by plethysmometer relative to control. A digest of the protocol:
as §2

For test [9], the system named is Rattus norvegicus. The test is described as follows: Antiinflammatory activity in Wistar rat assessed as inhibition of carrageenan-induced paw edema at 10 mg/kg, po preincubated for 1 hr followed by carrageenan challenge measured at 4 hrs by plethysmometer relative to control. An outline of the steps: as §2

Broadly, the inhibition is how much of the control response was suppressed. As a reminder, the IC50 is the concentration needed to halve the response being measured. Regarding `C/C1=C/CCC2=C[C@@H](OC2=O)C(C)(C)/C=C\C1=O`, the inhibition stood at 15.5% in [1], 22.6% in test [2], 32.9% in [3] and 44.4% in [4]. Besides, the concentration for half-maximal inhibition (IC50) in test [5] was determined as 23.8 µM.

For the molecule `COC(=O)/C1=C\CC(C)(C)/C=C/C(=O)C(C)CCC1` (single isomer, unassigned; (-)), the inhibition in test [1] turned out to be 8.73%; in test [2] it was 16.7%; in test [3], 24.6%. Further, the IC50 in test [5] was 220 µM.

By inhibition in vivo is commonly meant the percentage by which the read-out fell short of the control. In the case of `O=C(O)Cc1ccccc1Nc1c(Cl)cccc1Cl` [DICLOFENAC SODIUM], the inhibition in vivo at 10 mg/kg in the test with Rattus norvegicus [6] was 64.9%; in the test with Rattus norvegicus [7], 71.5%; in the test on Rattus norvegicus [8], 73.7%; in the test with Rattus norvegicus [9], 78.6%. The inhibition worked out at 22.6% in [1], 31.8% in [2], 41.7% in test [3] and 70.2% in test [4]. The IC50 in test [5] was 4.14 µM.

The values are drawn from ChEMBL document CHEMBL4004796, “Exploring the Bioactive Terpenoid Content of an Algerian Plant of the Genus Pulicaria: The ent-Series of Asteriscunolides” (J Nat Prod, 2017).
